According to ChEMBL document CHEMBL3526063, “Metabolism and pharmacokinetics of JM6 in mice: JM6 is not a prodrug for Ro-61-8048” (Drug Metab Dispos, 2012):
One block for each molecule: values may come before it.

Experiments:
[1] = AUC(infinity) in C57BL/6N mouse at 0.05 mg/kg, po administered via gavage by LC-MS/MS analysis; type: ADME, organism-based; design: time infinity, dose 0.05 mg/kg, route oral; conditions: plasma
In short: (§1)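 Male C57BL/6N mice were dosed by oral gavage at 10 mL/kg with a fine suspension in 10% hydroxypropyl-β-cyclodextrin in 50 mM phosphate buffer, pH 7. Plasma was taken at non-serial time points (n=3 per time point), extracted with 0.1% formic acid in acetonitrile containing diclofenac as internal standard, and quantified by UPLC-MS/MS. Composite non-compartmental parameters came from mean concentrations; AUClast by linear trapezoid, kel from at least three terminal points.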

[2] = tested on: Mus musculus; test: Dose normalised AUC in C57BL/6N mouse at 0.05 mg/kg, po administered via gavage by LC-MS/MS analysis; type: ADME, organism-based; design: dose 0.05 mg/kg, route oral; conditions: in vivo; in short: as §1
[3] = Cmax in C57BL/6N mouse at 0.05 mg/kg, po administered via gavage by LC-MS/MS analysis; type: ADME, organism-based; design: dose 0.05 mg/kg, route oral; conditions: in vivo; in short: as §1
[4] = tested on: Mus musculus; test: Dose normalised Cmax in C57BL/6N mouse at 0.05 mg/kg, po administered via gavage by LC-MS/MS analysis; type: ADME, organism-based; design: dose 0.05 mg/kg, route oral; conditions: in vivo; in short: as §1
[5] = Metabolic stability in mouse liver microsomes assessed as intrinsic clearance at 5 uM after 5 to 40 mins by LC-MS/MS analysis; type: ADME; conditions: read-out: CLH
[6] = Plasma protein binding in rat at 5 and 20 uM for 6 hrs by LC-MS/MS analysis; type: ADME, cell-free; conditions: read-out: PPB
In short: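 Equilibrium dialysis: plasma fortified in triplicate (5 and 20 µM rat and mouse; 10 µM human) on donor side, PBS on receiver side; 37°C, 200 rpm, 6 h; both sides by LC-MS/MS.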

[7] = molecular target: Kynurenine 3-monooxygenase (Mus musculus, UniProt Q91WN4); test: Inhibition of C57BL/6J mouse KMO assessed as 3-hydroxykynurenine formation preincubated for 5 mins using 100 uM kynurenine as substrate by LC-MS/MS analysis in presence of 3 mg/ml plasma protein
Sequence of Kynurenine 3-monooxygenase (Mus musculus, UniProt Q91WN4) (Q91WN4 whole entry): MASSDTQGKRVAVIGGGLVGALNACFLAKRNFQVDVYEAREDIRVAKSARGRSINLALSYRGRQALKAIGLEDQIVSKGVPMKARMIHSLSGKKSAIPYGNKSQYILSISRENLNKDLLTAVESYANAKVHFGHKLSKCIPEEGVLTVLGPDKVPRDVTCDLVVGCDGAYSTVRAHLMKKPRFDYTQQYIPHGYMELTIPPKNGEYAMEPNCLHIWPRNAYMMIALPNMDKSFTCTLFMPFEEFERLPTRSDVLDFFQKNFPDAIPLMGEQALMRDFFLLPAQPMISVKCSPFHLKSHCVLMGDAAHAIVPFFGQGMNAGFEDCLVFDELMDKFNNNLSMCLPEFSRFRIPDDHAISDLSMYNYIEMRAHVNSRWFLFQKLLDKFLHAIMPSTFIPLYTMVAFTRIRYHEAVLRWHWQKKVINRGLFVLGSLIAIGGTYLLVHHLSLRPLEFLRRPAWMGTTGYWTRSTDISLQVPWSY
In short: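 Liver mitochondrial KMO (mouse C57 BL/6J or human), 0.3 mg protein/mL in 100 mM potassium phosphate pH 7.4, 200 µM NADPH, NADPH-regenerating system, plus 3 mg/mL plasma protein. Compound pre-incubated 5 min at 25°C; 100 µM kynurenine started reaction for 40 min (mouse) or 60 min (human); TCA stop; 3-hydroxykynurenine by LC-MS/MS. IC50 from 8-point 3-fold series, triplicates, n≥2.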

[8] = Cmax in R6/2 mouse at 7.5 mg/kg/day, po; type: ADME, organism-based; design: dose 7.5 mg/kg/day, route oral; conditions: in vivo
[9] = AUClast in C57BL/6N mouse at 5 mg/kg, iv administered as single dose by LC-MS/MS analysis; type: ADME, organism-based; design: time 0 - last, dose 5 mg/kg, route intravenous; conditions: plasma
In short: (§2)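 Single intravenous bolus of 5 mg/kg to male C57BL/6N mice, given as a filtered 1 mg/mL solution in DMSO:PEG400:water 10:50:40 (v/v). Plasma was extracted in acidified acetonitrile with diclofenac as internal standard and analysed by UPLC-MS/MS. Non-compartmental analysis used mean concentrations (n=3 per time point), with C0 back-extrapolated from the first two samples. AUCinf = AUClast + Ct/kel.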

[10] = tested on: Mus musculus; test: Dose normalised AUC in C57BL/6N mouse at 5 mg/kg, iv administered as single dose by LC-MS/MS analysis; type: ADME, organism-based; design: dose 5 mg/kg, route intravenous; conditions: in vivo; in short: as §2
[11] = Plasma clearance in C57BL/6N mouse at 5 mg/kg, iv administered as single dose by LC-MS/MS analysis; type: ADME, organism-based; design: dose 5 mg/kg, route intravenous
In short: (§3)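 Male C57BL/6N mice given 5 mg/kg iv bolus as 1 mg/mL filtered solution in DMSO:PEG400:water 10:50:40. Plasma extracted with acidified acetonitrile (diclofenac IS), analysed by LC-MS/MS. Composite non-compartmental parameters from mean concentrations (n=3 per time point); C0 back-extrapolated from first two points; kel from at least last three concentrations.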

[12] = Volume of distribution at steady state in C57BL/6N mouse at 5 mg/kg, iv administered as single dose by LC-MS/MS analysis; type: ADME, organism-based; design: dose 5 mg/kg, route intravenous; conditions: in vivo, read-out: Vdss; in short: as §3
[13] = Mean residence time in C57BL/6N mouse at 5 mg/kg, iv administered as single dose by LC-MS/MS analysis; type: ADME, organism-based; design: dose 5 mg/kg, route intravenous; conditions: in vivo; in short: as §3
[14] = Oral bioavailability in C57BL/6N mouse treated with JM6 (containing <0.4% Ro-61-8048) at 9 mg/kg and Ro-61-8048 at 1 mg/kg drugs administered via gavage by LC-MS/MS analysis; type: ADME, organism-based; conditions: in vivo
In short: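 Male C57BL/6N mice dosed by oral gavage (10 mL/kg) as fine suspensions in 10% hydroxypropyl-β-cyclodextrin in 50 mM phosphate buffer pH 7; dose formulations verified by LC-MS/MS. Plasma analysed by LC-MS/MS; composite non-compartmental parameters from mean concentrations (n=3 per time point), C0 set to zero. %F = dose-normalised po AUCinf over dose-normalised iv AUCinf, only within linear range.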

[15] = tested on: Mus musculus; test: Cmax in C57BL/6N mouse at 10 mg/kg, po administered via gavage containing <0.4% Ro-61-8048 by LC-MS/MS analysis; type: ADME, organism-based; design: dose 10 mg/kg, route oral; conditions: in vivo; in short: as §1
[16] = Cmax in mouse at 10 mg/kg, po; type: ADME, organism-based; design: dose 10 mg/kg, route oral; conditions: in vivo
[17] = Cmax in mouse at 25 mg/kg, po; type: ADME, organism-based; design: dose 25 mg/kg, route oral; conditions: in vivo
[18] = molecular target: Kynurenine 3-monooxygenase (Homo sapiens, UniProt O15229); test: Inhibition of KMO (unknown origin)
Sequence of Kynurenine 3-monooxygenase (Homo sapiens, UniProt O15229) (O15229 whole entry): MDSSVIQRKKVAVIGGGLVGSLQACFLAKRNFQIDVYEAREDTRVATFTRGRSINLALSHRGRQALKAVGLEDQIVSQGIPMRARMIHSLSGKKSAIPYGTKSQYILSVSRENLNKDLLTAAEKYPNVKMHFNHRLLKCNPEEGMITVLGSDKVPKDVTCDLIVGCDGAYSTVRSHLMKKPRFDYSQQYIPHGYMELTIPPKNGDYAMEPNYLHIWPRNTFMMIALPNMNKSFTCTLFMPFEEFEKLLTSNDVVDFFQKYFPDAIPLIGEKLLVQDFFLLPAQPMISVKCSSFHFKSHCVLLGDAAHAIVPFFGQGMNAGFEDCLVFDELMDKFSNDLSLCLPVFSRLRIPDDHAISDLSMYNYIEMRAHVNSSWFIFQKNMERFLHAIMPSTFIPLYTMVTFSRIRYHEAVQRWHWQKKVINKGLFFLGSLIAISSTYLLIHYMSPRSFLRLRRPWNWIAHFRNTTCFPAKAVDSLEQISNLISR

[19] = AUClast in C57BL/6N mouse at 5 mg/kg, iv administered as single dose containing <0.4% Ro-61-8048 by LC-MS/MS analysis; type: ADME, organism-based; design: time 0 - last, dose 5 mg/kg, route intravenous; conditions: plasma; in short: as §2
[20] = AUC(infinity) in C57BL/6N mouse at 5 mg/kg, iv administered as single dose containing <0.4% Ro-61-8048 by LC-MS/MS analysis; type: ADME, organism-based; design: time infinity, dose 5 mg/kg, route intravenous; conditions: plasma; in short: as §2
[21] = Plasma clearance in C57BL/6N mouse at 5 mg/kg, iv administered as single dose containing <0.4% Ro-61-8048 by LC-MS/MS analysis; type: ADME, organism-based; design: dose 5 mg/kg, route intravenous
In short: (§4)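 Male C57BL/6N mice given 5 mg/kg iv bolus (1 mg/mL, DMSO:PEG400:water 10:50:40, filtered); dosed material carried Ro-61-8048 as impurity, which was also quantified in plasma. LC-MS/MS after acetonitrile/formic acid extraction; composite non-compartmental analysis of mean concentrations (n=3 per time point), C0 back-extrapolated, kel from ≥3 terminal points.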

[22] = Volume of distribution at steady state in C57BL/6N mouse at 5 mg/kg, iv administered as single dose containing <0.4% Ro-61-8048 by LC-MS/MS analysis; type: ADME, organism-based; design: dose 5 mg/kg, route intravenous; conditions: in vivo, read-out: Vdss; in short: as §4
[23] = Mean residence time in C57BL/6N mouse at 5 mg/kg, iv administered as single dose containing <0.4% Ro-61-8048 by LC-MS/MS analysis; type: ADME, organism-based; design: dose 5 mg/kg, route intravenous; conditions: in vivo; in short: as §4
[24] = tested on: Mus musculus; test: AUC(infinity) in C57BL/6N mouse at 10 mg/kg, po administered via gavage containing <0.4% Ro-61-8048 by LC-MS/MS analysis; type: ADME, organism-based, Plasma; design: time infinity, dose 10 mg/kg, route oral; conditions: in vivo; in short: as §1
[25] = tested on: Liver; test: Metabolic stability in mouse liver microsomes assessed as half life at 1 uM after 5 to 40 mins by LC-MS/MS analysis

AUC(0-inf) [1]: 4.5 µM·h
AUC/dose [2]: 90000 nM·kg·h/mg
Cmax [3]: 550 nM
Cmax/dose [4]: 11000 nM
microsomal CLint at 5 µM [5]: < 29 µL/min/mg
fraction unbound at 6 h [6]: < 0.01
IC50 [7]: ≥ 12 µM
Cmax [8]: 280 nM
AUC(0-t) [9]: 510 µM·h
AUC/dose [10]: 130000 nM·kg·h/mg
clearance [11]: 0.3 mL/min/kg
Vd [12]: 0.15 L/kg
MRT [13]: 498 min
SMILES: COc1ccc(S(=O)(=O)Nc2nc(-c3cccc([N+](=O)[O-])c3)cs2)cc1OC

bioavailability [14]: 7.8%
Cmax [15]: 100 nM
Cmax [16]: 1100 nM
Cmax [17]: 3400 nM
IC50 [18]: 4 µM
AUC(0-t) [19]: 5.2 µM·h
AUC(0-inf) [20]: 5.2 µM·h
clearance [21]: 31.7 mL/min/kg
Vd [22]: 0.37 L/kg
MRT [23]: 12 min
AUC [24]: 1.1 µM·h
t1/2 [25]: 12 min
SMILES: COc1ccc(S(=O)(=O)Nc2nc(-c3cccc([N+](=O)[O-])c3)c(CN3CCCCC3)s2)cc1OC
